# In ChEMBL document CHEMBL2380216, “Design and selection parameters to accelerate the discovery of novel central nervous system positron emission tomography (PET) ligands and their application in the development of a novel phosphodiesterase 2A PET ligand” (J Med Chem, 2013):
# The source made the active and inactive calls. No cut-off for these calls is given here.
# Legend:
# [1] = Fraction unbound in rat brain; assay type: ADME, tissue-based
# [2] = Ratio of total drug level in brain to plasma in Wistar Han rat at 1 mg/kg, iv after 2 hrs; assay type: ADME, organism-based; design: dose 1 mg/kg, route intravenous
# Outline: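 Wistar-Han rats received a single 1 mg/kg IV dose. Total drug levels in brain and plasma were determined from pharmacokinetics over 0−2 h post-dose and expressed as a ratio.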
# [3] = Apparent permeability across apical to basolateral side in dog RRCK cells; assay type: ADME, cell-based, Canis lupus familiaris, MDCKII-LE; conditions: MDCK
# Cynomolgus monkey = test: Binding affinity to PDE2A in cynomolgus monkey striatum at 215 MBq, iv measured for 90 mins by PET analysis; assay type: functional, organism-based; conditions: Macaca fascicularis, 215 M, tested as the 18F-labelled form
# Outline: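 Two male cynomolgus monkeys, 5–6 years old, were fasted overnight and premedicated with ketamine (10 mg/kg IM) and glycopyrrolate (0.01 mg/kg IM). They were then intubated and kept under isoflurane (1.5−2.0% in oxygen). Tracer was an IV bolus via the saphenous vein, targeting 37 MBq/kg. A 90 min dynamic scan followed. Striatal binding potential was derived by a simplified reference tissue model, with cerebellum as the reference region.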
# [4] = target: 3',5'-cyclic-AMP phosphodiesterase 7B (Homo sapiens, UniProt Q9NP56); test: Inhibition of PDE7B (unknown origin)
# [5] = target: cGMP-specific 3',5'-cyclic phosphodiesterase (Homo sapiens, UniProt O76074); test: Inhibition of PDE5A (unknown origin)
# [6] = Fraction unbound in rat plasma; assay type: ADME, cell-free
# [7] = target: 3',5'-cyclic-AMP phosphodiesterase 4D (Homo sapiens, UniProt Q08499); test: Inhibition of PDE4D (unknown origin)
# [8] = Fraction unbound in human plasma; assay type: ADME, cell-free
# [9] = target: Dual specificity calcium/calmodulin-dependent 3',5'-cyclic nucleotide phosphodiesterase 1B (Homo sapiens, UniProt Q01064); test: Inhibition of PDE1B (unknown origin)
# [10] = target: cAMP and cAMP-inhibited cGMP 3',5'-cyclic phosphodiesterase 10A (Homo sapiens, UniProt Q9Y233); test: Inhibition of PDE10A (unknown origin)
# [11] = target: cGMP-dependent 3',5'-cyclic phosphodiesterase (Homo sapiens, UniProt O00408); test: Inhibition of full length recombinant human PDE2A expressed in Sf21 cells using [3H]-cGMP as substrate by scintillation proximity assay
# [12] = target: High affinity cGMP-specific 3',5'-cyclic phosphodiesterase 9A (Homo sapiens, UniProt O76083); test: Inhibition of PDE9A (unknown origin)
# [13] = target: High affinity cAMP-specific and IBMX-insensitive 3',5'-cyclic phosphodiesterase 8B (Homo sapiens, UniProt O95263); test: Inhibition of PDE8B (unknown origin)
# [14] = target: cGMP-inhibited 3',5'-cyclic phosphodiesterase 3A (Homo sapiens, UniProt Q14432); test: Inhibition of PDE3A (unknown origin)
# [15] = Drug uptake in cynomolgus monkey skull at 215 MBq, iv measured for 90 mins by PET analysis; assay type: ADME, organism-based, Macaca fascicularis; conditions: in vivo, 1.5 h
# Outline: (§1)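 Male cynomolgus monkeys (n=2, 5–6 years) were fasted overnight and given ketamine 10 mg/kg IM plus glycopyrrolate 0.01 mg/kg IM. They were intubated and maintained under isoflurane (1.5−2.0% in O2). The radiotracer was given as an IV saphenous bolus targeting 37 MBq/kg. A 57Co transmission scan provided attenuation/scatter correction. A 90 min dynamic acquisition was binned into 16 frames (5×1, 5×5, 6×10 min).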
# [16] = Drug uptake in cynomolgus monkey cerebellum at 215 MBq, iv measured for 90 mins by PET analysis; assay type: ADME, organism-based, Macaca fascicularis; conditions: in vivo, 1.5 h; outline: as §1
# Putamen = test: Drug uptake in cynomolgus monkey putamen at 215 MBq, iv measured for 90 mins by PET analysis; assay type: ADME, organism-based, Macaca fascicularis; conditions: in vivo, 1.5 h; outline: as §1
# [17] = Drug uptake in cynomolgus monkey caudate nucleus at 215 MBq, iv measured for 90 mins by PET analysis; assay type: ADME, organism-based, Macaca fascicularis; conditions: in vivo, 1.5 h; outline: as §1
# Sequence of 3',5'-cyclic-AMP phosphodiesterase 4D (Q08499 whole entry): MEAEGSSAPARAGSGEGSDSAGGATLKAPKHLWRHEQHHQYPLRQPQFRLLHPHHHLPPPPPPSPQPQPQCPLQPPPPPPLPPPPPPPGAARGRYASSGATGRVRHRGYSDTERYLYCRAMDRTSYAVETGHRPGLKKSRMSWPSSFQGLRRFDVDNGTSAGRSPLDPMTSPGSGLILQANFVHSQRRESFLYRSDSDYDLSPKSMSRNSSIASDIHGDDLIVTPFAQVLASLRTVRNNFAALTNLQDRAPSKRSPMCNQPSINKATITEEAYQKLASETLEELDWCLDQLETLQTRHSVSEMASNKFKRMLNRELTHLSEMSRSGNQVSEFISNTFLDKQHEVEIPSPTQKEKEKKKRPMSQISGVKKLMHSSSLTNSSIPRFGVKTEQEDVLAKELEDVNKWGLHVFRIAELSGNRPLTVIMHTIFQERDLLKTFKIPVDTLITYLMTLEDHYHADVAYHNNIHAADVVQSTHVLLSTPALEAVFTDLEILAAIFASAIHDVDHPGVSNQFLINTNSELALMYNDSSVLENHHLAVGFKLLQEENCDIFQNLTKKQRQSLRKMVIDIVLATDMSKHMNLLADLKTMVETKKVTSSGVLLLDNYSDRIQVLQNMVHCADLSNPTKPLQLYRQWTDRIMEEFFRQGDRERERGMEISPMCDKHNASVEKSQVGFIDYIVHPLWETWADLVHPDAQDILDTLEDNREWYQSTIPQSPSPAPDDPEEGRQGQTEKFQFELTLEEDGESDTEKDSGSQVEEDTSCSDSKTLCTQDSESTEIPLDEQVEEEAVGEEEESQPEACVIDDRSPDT
# Sequence of 3',5'-cyclic-AMP phosphodiesterase 7B (Q9NP56 whole entry): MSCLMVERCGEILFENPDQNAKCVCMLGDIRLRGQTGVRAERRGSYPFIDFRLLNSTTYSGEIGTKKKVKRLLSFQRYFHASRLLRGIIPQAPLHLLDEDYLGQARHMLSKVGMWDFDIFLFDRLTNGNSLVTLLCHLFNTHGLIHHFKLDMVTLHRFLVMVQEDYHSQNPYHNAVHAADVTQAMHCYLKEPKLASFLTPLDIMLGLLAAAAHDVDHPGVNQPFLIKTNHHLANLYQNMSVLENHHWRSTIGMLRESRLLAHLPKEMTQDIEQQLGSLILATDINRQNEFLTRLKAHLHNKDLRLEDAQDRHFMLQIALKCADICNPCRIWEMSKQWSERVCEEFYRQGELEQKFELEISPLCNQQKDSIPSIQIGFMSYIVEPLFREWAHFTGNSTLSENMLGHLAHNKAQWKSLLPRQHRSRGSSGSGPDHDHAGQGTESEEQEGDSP
# Sequence of Dual specificity calcium/calmodulin-dependent 3',5'-cyclic nucleotide phosphodiesterase 1B (Q01064 whole entry): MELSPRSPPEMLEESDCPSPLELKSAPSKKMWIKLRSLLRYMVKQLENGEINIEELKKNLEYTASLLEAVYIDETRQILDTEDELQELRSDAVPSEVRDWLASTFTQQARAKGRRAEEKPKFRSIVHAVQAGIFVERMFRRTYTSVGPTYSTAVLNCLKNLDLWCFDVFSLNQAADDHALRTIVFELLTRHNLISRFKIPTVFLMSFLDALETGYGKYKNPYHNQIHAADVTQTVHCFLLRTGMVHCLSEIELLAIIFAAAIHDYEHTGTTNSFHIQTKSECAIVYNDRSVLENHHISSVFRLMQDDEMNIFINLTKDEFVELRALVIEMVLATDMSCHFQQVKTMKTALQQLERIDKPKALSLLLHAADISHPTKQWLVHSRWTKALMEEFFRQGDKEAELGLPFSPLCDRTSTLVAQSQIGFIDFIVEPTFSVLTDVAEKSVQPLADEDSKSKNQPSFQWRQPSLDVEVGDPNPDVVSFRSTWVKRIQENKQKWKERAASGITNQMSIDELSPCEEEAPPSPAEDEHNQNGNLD
# Sequence of High affinity cGMP-specific 3',5'-cyclic phosphodiesterase 9A (O76083 whole entry): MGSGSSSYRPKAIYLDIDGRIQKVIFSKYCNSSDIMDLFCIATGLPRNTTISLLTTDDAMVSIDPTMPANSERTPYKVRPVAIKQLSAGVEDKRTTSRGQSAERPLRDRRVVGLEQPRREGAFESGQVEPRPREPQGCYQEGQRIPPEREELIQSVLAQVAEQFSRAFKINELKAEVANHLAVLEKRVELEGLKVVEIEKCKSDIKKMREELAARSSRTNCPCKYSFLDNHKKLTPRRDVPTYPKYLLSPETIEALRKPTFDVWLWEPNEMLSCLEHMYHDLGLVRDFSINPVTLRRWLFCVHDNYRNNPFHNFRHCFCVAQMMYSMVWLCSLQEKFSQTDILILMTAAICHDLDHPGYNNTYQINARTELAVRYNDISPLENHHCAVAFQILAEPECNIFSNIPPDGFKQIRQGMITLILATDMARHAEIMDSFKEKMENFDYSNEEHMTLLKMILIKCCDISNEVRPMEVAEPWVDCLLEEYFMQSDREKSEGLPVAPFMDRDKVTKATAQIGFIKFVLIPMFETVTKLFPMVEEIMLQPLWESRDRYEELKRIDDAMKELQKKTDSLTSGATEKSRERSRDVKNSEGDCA
# Sequence of High affinity cAMP-specific and IBMX-insensitive 3',5'-cyclic phosphodiesterase 8B (O95263 whole entry): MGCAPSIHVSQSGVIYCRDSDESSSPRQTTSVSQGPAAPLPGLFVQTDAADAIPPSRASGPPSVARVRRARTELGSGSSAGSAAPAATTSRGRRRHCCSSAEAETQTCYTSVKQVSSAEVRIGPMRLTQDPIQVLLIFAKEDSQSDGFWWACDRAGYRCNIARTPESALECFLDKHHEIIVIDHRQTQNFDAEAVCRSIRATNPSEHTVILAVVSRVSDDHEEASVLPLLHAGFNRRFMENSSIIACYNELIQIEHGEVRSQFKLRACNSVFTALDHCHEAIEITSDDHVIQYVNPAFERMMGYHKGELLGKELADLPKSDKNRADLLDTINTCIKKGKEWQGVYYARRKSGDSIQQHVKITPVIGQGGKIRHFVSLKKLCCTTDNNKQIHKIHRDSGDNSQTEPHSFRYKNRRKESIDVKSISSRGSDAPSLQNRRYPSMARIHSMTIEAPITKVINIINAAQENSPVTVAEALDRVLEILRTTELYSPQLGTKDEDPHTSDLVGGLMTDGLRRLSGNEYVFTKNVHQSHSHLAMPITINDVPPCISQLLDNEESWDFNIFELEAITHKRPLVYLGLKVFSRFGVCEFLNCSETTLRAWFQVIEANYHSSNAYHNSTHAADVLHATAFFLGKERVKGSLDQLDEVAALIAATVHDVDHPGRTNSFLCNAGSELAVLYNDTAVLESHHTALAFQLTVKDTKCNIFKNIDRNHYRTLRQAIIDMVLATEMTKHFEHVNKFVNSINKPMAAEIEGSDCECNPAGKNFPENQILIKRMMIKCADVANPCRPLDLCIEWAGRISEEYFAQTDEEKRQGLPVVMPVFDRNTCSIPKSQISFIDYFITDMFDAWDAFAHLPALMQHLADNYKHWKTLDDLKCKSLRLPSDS
# Sequence of cGMP-dependent 3',5'-cyclic phosphodiesterase (O00408 whole entry): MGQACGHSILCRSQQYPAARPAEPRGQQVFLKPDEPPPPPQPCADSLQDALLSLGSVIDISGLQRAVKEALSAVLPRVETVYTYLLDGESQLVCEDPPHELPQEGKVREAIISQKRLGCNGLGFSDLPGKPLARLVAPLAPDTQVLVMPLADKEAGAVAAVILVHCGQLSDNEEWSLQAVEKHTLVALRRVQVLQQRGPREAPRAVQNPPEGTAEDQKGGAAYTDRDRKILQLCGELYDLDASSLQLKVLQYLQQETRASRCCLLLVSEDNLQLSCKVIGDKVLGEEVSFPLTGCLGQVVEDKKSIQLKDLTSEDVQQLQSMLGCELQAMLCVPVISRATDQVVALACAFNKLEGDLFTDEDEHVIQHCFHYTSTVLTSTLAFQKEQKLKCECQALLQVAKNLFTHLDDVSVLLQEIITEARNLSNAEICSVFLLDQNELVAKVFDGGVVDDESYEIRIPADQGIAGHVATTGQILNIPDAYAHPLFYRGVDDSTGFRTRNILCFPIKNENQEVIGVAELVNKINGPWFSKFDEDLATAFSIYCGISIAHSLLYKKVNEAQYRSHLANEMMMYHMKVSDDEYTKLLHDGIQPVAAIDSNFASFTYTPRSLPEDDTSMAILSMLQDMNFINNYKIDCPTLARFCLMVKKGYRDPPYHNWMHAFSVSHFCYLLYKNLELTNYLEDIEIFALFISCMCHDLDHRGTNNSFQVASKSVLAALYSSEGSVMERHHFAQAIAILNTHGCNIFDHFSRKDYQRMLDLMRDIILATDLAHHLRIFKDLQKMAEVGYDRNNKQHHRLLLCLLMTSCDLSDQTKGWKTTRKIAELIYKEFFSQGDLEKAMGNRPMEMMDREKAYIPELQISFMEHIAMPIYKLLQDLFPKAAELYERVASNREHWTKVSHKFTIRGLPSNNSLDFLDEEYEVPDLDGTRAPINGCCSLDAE
structure (smiles),measurement,setting,value
Cc1nc(-c2cnn(C)c2-c2ccc(C(F)(F)F)cc2)c2c(N3CC(F)C3)ncnn12,fraction unbound,[1],0.077
same,BPR,"[2]; brain, 2 h",1.56
same,Papp A→B,[3],21 ×10⁻⁶ cm/s
same,Activity,Cynomolgus monkey,Active
same,IC50,[4],12 µM
same,IC50,[5],26 µM
same,fraction unbound,[6],0.24
same,IC50,[7],> 30 µM
same,fraction unbound,[8],0.17
same,IC50,[9],> 30 µM
same,IC50,[10],3.9 µM
same,IC50,[11],0.00053 µM
same,IC50,[12],> 10 µM
same,IC50,[13],> 10 µM
same,IC50,[14],> 30 µM
Cc1nc(-c2cnn(C)c2-c2ccc(C(F)(F)F)cc2)c2c(N3CC([18F])C3)ncnn12,Drug uptake,[15],Not Active
same,Drug uptake,[16],Active
same,Drug uptake,Putamen,Active
same,Drug uptake,[17],Active
Cn1ncc(-c2nn(C)c3ncnc(N4CCC4)c23)c1-c1ccc(C(F)(F)F)cc1,Papp A→B,[3],21.5 ×10⁻⁶ cm/s
COc1ccc(-c2c(-c3nc(C)n4ncnc(N5CCC5)c34)cnn2C)c(C)c1,fraction unbound,[1],0.17
same,Kp at 2 h,"[2]; Wistar Han, brain and plasma, read-out: BPR",0.34
same,Papp A→B,[3],42 ×10⁻⁶ cm/s
same,fraction unbound,[6],0.29
same,fraction unbound,[8],0.23
